Source: PubChem BioAssay
A selection: hits, their analogues and other compounds. The true share with any hit is near 1.1%.
KLK5 inh: inhibitors of human kallikrein 5. Q9Y337. recombinant hK5, fluorogenic AMC substrate cleavage. inhibition, % at 5 µM. 0.59% of 210,000 active. AID 873;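 active = inhibition of 40% or more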;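 note: 0% = enzyme controls without compound and 100% = no-enzyme blanks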
FXIa inh: inhibitors of human coagulation factor XIa; purified FXIa, Boc-Glu-Ala-Arg-AMC fluorogenic substrate; inhibition, % at 5 µM; 0.14% of 220,000 active; AID 798;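 active = inhibition of at least 40%; inactive = inhibition below 40%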;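 note: fluorescence of freed AMC excited at 355 nm; 0% = enzyme without compound and 100% = no enzyme blank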
Lipid droplet: hepatic lipid droplet formation modulation; 0.4% of 240,000 active; AML12 mouse hepatocytes, oleate lipid droplets, BODIPY imaging; inhibition, % at 6.5 µM;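 active = lipid droplet intensity inhibited by at least 50%, with more than 500 cells counted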
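Material – AML12 mouse liver cells · Also added – oleate loading, 100 µM · Compound dosing – 6.5 µM single-point dosing · Times – overnight treatment with compound plus oleate · Measured by – fluorescence imaging, 20x objective, two fields per well · Read-out – percent inhibition of filter-corrected integrated lipid droplet intensity per well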
thrombin 1536: thrombin (human) inhibition; P00734; alpha-thrombin, Boc-VPR-AMC fluorogenic substrate cleavage; inhibition, % at 5 µM; 0.26% of 220,000 active; AID 1046;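 active = inhibition at or above 40%; inactive = inhibition below 40%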;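 note: 0% = enzyme with no compound and 100% = wells without enzyme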
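Assay system: human alpha-thrombin enzyme. Reagent: Boc-VPR-AMC substrate, 15 µM final. Compound dosing: one concentration per compound, 5 µM, with 0.2% DMSO. Incubation: room-temperature reaction. Technique: AMC fluorescence, 355/460 nm. Measure: % inhibition relative to enzyme controls and enzyme-free blanks.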
Calb biofilm kill: mixtures killing C. albicans biofilm; C. albicans biofilm persisters + clotrimazole, fluorescence viability; primary screen in compound mixtures of four per well; inhibition, % at 7.6 µM; 0.02% of 120,000 active; AID 1242;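 active = inhibition above 30.3% in the primary screen of four-compound pools, then above 30% when the compound was retested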;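 note: compounds exposed to preformed 24 h biofilms for 48 h; 0% = untreated biofilm control and 100% = clotrimazole plus chlorhexidine kill blank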
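Test system: C. albicans biofilms. Buffer or medium: RPMI/MOPS medium, pH 7.0. Timing: 48 h compound exposure at 37 °C. Technique: Alamar Blue fluorescence. Evaluation: percent inhibition of biofilm viability.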
FXIIa inh: factor XIIa (human) inhibition. P00748. inhibition, % at 5 µM. AID 800. 0.3% of 220,000 active. purified FXIIa, Boc-QGR-AMC fluorogenic substrate, 2 h; in the data active = inhibition above about 40%;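 note: 0% = enzyme with no compound and 100% = blank without enzyme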
Target sequence (P00748 20-372 limits assumed): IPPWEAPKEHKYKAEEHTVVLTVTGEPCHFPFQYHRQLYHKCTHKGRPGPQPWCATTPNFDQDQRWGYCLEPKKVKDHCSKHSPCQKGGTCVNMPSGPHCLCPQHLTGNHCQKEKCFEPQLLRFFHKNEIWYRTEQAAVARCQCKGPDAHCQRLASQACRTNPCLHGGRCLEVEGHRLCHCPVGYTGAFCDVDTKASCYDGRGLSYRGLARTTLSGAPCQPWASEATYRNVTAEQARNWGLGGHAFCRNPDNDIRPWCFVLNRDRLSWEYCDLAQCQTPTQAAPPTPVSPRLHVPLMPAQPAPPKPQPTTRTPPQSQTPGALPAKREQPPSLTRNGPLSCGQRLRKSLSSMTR
Target sequence (P00748 373-615 limits assumed): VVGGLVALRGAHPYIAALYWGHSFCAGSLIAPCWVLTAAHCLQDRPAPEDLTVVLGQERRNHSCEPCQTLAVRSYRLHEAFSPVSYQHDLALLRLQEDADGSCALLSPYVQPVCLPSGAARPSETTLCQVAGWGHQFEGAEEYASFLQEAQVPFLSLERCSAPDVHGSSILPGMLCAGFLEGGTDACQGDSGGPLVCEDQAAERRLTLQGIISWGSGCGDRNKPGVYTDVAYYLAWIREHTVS
* hit, by the source's call; . = no result shown.

SMILES | KLK5 inh | FXIa inh | Lipid droplet | thrombin 1536 | Calb biofilm kill | FXIIa inh
Cc1cccc(N2N=C(C(=O)N3CC(=O)Nc4ccccc43)CCC2=O)c1 | 34 | 33 | -12 | 22 | 11 | 44*
COC(=O)c1ccc(NC(=S)Nc2ccc(O)cc2)cc1 | 33 | 28 | 0 | 14 | 5 | 61*
CCOC(=O)C1CCN(S(=O)(=O)c2ccc(OC)c(Cl)c2)CC1 | -24 | -16 | -5 | -5 | 7 | -5
COc1ccccc1-n1cc(C(=O)NCC(=O)N2CCN(c3ccccc3)CC2)c2ccccc2c1=O | -2 | 0 | . | -1 | . | 8
CCC(C)c1ccc(OCC(=O)Nc2ccc(CN3CCOCC3)cc2)cc1 (stereo not drawn) | . | . | 8 | . | . | .
CCCN1CCN(C(=O)Nc2cccc(C(F)(F)F)c2)CC1 | -2 | 12 | 6 | 1 | 16 | 8
Cc1ccc(CCNC(=O)C2CCCN(C(=O)c3cc4sccc4n3C)C2)cc1 (stereo not drawn) | 47* | 9 | 0 | 28 | . | 7
Cc1c(C#N)c(O)n(C)c(=O)c1N=Nc1ccc(S(N)(=O)=O)cc1 | 25 | 25 | 5 | 57* | 13 | 29
COc1ccc(O)c(/C=N/NC(=O)c2cc(=O)[nH]c3ccccc23)c1 | 14 | 37 | 20 | 20 | 8 | 66*
CCN(CCCNC(=O)CNC(=O)c1nn(-c2ccc(OC)cc2OC)c(=O)c2ccccc12)c1cccc(C)c1 | . | . | -28 | . | . | .
O=C(CCCc1nc(-c2ccc(Cl)cc2)no1)NC1CCCCC1 | . | . | -8 | . | . | .
CCOc1cc(NC(=S)NCCCN2CCOCC2)c(OCC)cc1NC(=O)c1ccc(C)cc1 | 41* | 27 | -24 | 14 | 13 | 52*
COc1ccccc1NC(=O)c1csc2c1CCCC2 | 63* | 1 | . | 3 | . | 2
CCOC(=O)c1ccc2c(c1)nc(C1CCN(S(=O)(=O)c3cccs3)CC1)n2CC | -1 | 38 | . | 4 | . | 52*
O=C(c1cnn2c(C(F)(F)F)cc(-c3ccccc3)nc12)N1CCCc2ccccc21 | -5 | 4 | 0 | 3 | . | 20
COc1cc(N2CCCC2)ccc1C=O | 3 | -1 | 11 | -3 | 12 | 6
Cc1ccccc1-n1cnc2cc(NCc3cccs3)ccc21 | 40* | 12 | . | 41* | . | 19
COc1cc(Cl)c(S(=O)(=O)N2CCOCC2)cc1Cl | 3 | -18 | 4 | 2 | . | -13
CCCn1cc(S(=O)(=O)c2ccc(OC)cc2)c(=O)c2cc(OC)ccc21 | . | . | -8 | . | . | .
O=C(NCC1CCCO1)c1ccc(NC(=O)c2cc(F)c(F)cc2Cl)cc1 (stereo not drawn) | . | . | 4 | . | . | .
COc1cc(C(=O)Nc2nc(-c3cccs3)cs2)cc(OC)c1OC | -8 | 3 | 42 | 73* | . | 28
COc1cc(/C=N/Nc2nc(C)cc(C)n2)ccc1OC(=O)c1ccco1 | -21 | 8 | 1 | -2 | 7 | 9
Cc1ccc(S(=O)(=O)N2CCN(Cc3cc(C(C)C)ccc3O)CC2)cc1 | 3 | 14 | . | 0 | . | 43*
O=C(O)c1cccnc1Sc1ccc(Br)cc1 | . | . | 8 | . | . | .
Cc1nn(C)c(C)c1CCC(=O)N1CCCC(N2CCN(c3ccc(F)cc3)CC2)C1 (stereo not drawn) | . | . | -1 | . | . | .
SMILES | KLK5 inh | FXIa inh | Lipid droplet | thrombin 1536 | Calb biofilm kill | FXIIa inh
Cc1ccc(CC(=O)Nc2nnc(-c3ccc(F)cc3)o2)c(C)c1 | . | . | -5 | . | . | .
CCOC(=O)c1cnc2oc3ccccc3n2c1=O | . | . | 8 | . | . | .
COc1ccccc1N1CCN(C(=O)CSc2nc3ccccc3nc2N2CCCCC2)CC1 | . | . | 14 | . | . | .
CS(=O)(=O)N(CC(=O)Nc1ccc2c(c1)OCCO2)Cc1ccc(Cl)cc1 | 48* | 4 | 0 | 29 | . | 11
COc1ccc(OC)c(NC(=O)c2ccc(CSc3ncccn3)cc2)c1 | -5 | -6 | -9 | -9 | 21 | 2
CCCN1CCC2(CC1)C(C#N)=C(N)Oc1c2sc2nc(C)cc(C)c12 | -5 | 5 | . | 7 | . | 18
O=C(c1nc2ccccc2s1)N1CCN(c2ccccn2)CC1 | -18 | -14 | 2 | 45* | . | 0
O=c1[nH]cnc2sc3c(c12)CN(Cc1ccccc1)CC3 | . | . | -1 | . | . | .
CN1CCN(C(=O)c2ccc(C(C)(C)C)cc2)CC1 | -8 | -1 | . | 2 | . | 14
COc1ccc(C2C3C(=O)N(Cc4ccccc4)C(=O)C3ON2c2ccccc2)c(OC)c1OC (stereo not drawn) | 52* | 7 | . | 19 | . | 13
CC(C)N(Cc1ccccc1)C(=S)NC1CCCCC1 | 21 | 42* | -1 | 3 | 7 | 102*
Nc1ccnn1Cc1cccs1 | 79* | 8 | 22 | 22 | 7 | 43*
COC(=O)c1ccc(-c2noc(CN(Cc3ccncc3)CC3CCCO3)n2)cc1 (stereo not drawn) | 4 | -1 | 6 | 1 | 13 | 13
N=c1oc2ccccc2cc1-c1nc(-c2ccc(Cl)cc2)cs1 | 47* | 14 | 16 | 18 | 5 | 7
Cc1ccccc1OCC(O)Cn1c(=N)n(Cc2ccccc2)c2ccccc21 (stereo not drawn) | -2 | -2 | 15 | -3 | 30* | 6
COc1ccc(Br)cc1/C=C/C(=O)Nc1ccc2ccccc2c1 | -15 | -3 | 52* | -5 | 16 | 7
Cc1nn(-c2ccccc2)c(N2CCCC2)c1/C=N/Nc1ccc(S(=O)(=O)Nc2ccccc2)cc1[N+](=O)[O-] | -11 | 21 | 82* | -7 | -3 | 28
Cc1ccc(C(=O)NC(=S)Nc2ccc(S(=O)(=O)N(C)c3ccccc3)cc2)cc1 | -20 | -2 | -9 | -9 | . | -8
O=C(Cn1ncc2c1-c1ccccc1OC2)Nc1ccc(Cl)cn1 | 52* | 4 | -1 | -2 | . | 27
O=C(Nc1cccnc1)c1ccccc1O | -12 | 17 | 20 | 16 | . | 12
Cc1cccc(NC(=O)CSc2nnc([C@H](C)NC(=O)OC(C)(C)C)o2)c1C | . | . | 17 | . | . | .
COc1cc2[nH]c(=O)c(C(=O)NCc3ccccc3Cl)c(O)c2cc1OC | . | . | -1 | . | . | .
CS(=O)(=O)N(Cc1ccco1)CC(O)Cn1c2ccccc2c2ccccc21 (stereo not drawn) | 44* | 13 | -3 | 38 | . | 2
CCc1nnc(NC(=O)CSc2ncc(-c3ccccc3)[nH]2)s1 | 63* | 10 | -2 | 12 | . | -1
O=C(O)CCC(=O)Nc1nnc(C(F)(F)F)s1 | 43* | -1 | . | 6 | . | 3
COc1c(/C=N/Nc2ccc([N+](=O)[O-])cc2[N+](=O)[O-])c(C)nn1-c1ccccc1 | -3 | 2 | . | -4 | . | 4
COc1ccc(NC(=O)CSc2nc3ccccc3c(=O)n2CCCN2CCCCC2)c(OC)c1 | 49* | 27 | -2 | 1 | . | 11
O=C(NCc1ccc2c(c1)OCO2)c1cc(-c2ccccn2)nc2ccccc12 | -4 | 3 | 58* | . | -1 | 3
Cc1ccc(NC(=O)CN2C(=O)S/C(=C/c3ccncc3)C2=O)cc1 | . | . | -5 | . | . | .
